# Data reported in PMC9729583 (Antiviral Research, 2022).
# Read-outs that look alike come from different tables or passages of the source.
# Tests used:
# [1] = tested on: Calu-3 cells; test: PrestoBlue cytotoxicity assay; type: cell-based, human; settings: Calu-3, 48 h incubation
# Outline: (§1)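 Calu-3 cells were grown per ATCC recommendations and seeded in 96-well plates. After 24 h, medium was replaced with serially diluted test compound for 48 h. Cells were then incubated 2 h with 5% PrestoBlue and fluorescence read at ex 555/em 585 nm. Viability was expressed as % of vehicle-treated cells. At least three independent experiments were run.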
# [2] = tested on: mNG-SARS-CoV-2; test: microbe, parasite or virus in culture; type: cell-based
# [3] = tested on: mNG-SARS-CoV-2; test: microbe, parasite or virus in culture; type: cell-based; settings: for % Inhibition: 50 µM; for inhibition at 50 µM: Severe acute respiratory syndrome coronavirus 2, Calu-3
# [4] = PrestoBlue cytotoxicity assay; type: cell-based, human; settings: human, Calu-3 cells
# Outline: as §1
# [5] = tested on: SARS-CoV-2 Omicron BA.1; test: dose-response against SARS-CoV-2 Omicron BA.1 in Calu-3 cells; type: cell-based
# [6] = tested on: wild-type SARS-CoV-2; settings: cited from earlier work
# [7] = target: 3CLpro (Severe acute respiratory syndrome coronavirus 2, UniProt P0DTD1); test: 3CLpro enzymatic assay; type: biochemical, SARS-CoV-2; settings: data not shown
# [8] = tested on: mNG-SARS-CoV-2; test: microbe, parasite or virus in culture; type: cell-based; remark: listed apart in the source
# [9] = tested on: wild-type SARS-CoV-2; settings: Huh-7.5 cells ref Dittmar et al., 2021; cited from earlier work
# [10] = Severe acute respiratory syndrome coronavirus 2, Calu-3, read-out: BA.1 (EC50) Nuc, Calu-3, nucleocapsid staining
# [11] = Severe acute respiratory syndrome coronavirus 2, Calu-3, read-out: BA.1 (EC50) dsRNA, Calu-3, dsRNA staining
# [12] = Severe acute respiratory syndrome coronavirus 2, Calu-3
Compound,CC50 [1],EC50 [2],% Inhibition [3],further results
C=CC(C)(C)c1[nH]c2ccccc2c1-c1c(O)c(OC)c2c(c1OC)O[C@H]1Nc3ccccc3[C@@]21O [giluterrin],72 µM,5.44 µM,–,–
CC(C)=CCc1cc([C@@H]2CC(=O)c3c(O)cc(O)c(CC=C(C)C)c3O2)cc(CC=C(C)C)c1O [5-hydroxysophoranone],> 100 µM,20.2 µM,100%,–
COc1cc(-c2cc3c(c(=O)o2)C[C@]2(O)[C@@]4(C)C(=O)C=CC(C)(C)[C@]4(O)CC[C@@]2(C)O3)cc(OC)c1OC [territrem B],–,6.64 µM,–,CC50 at 48 h [4]: > 100 µM; inhibition at 50 µM [3]: 100%
"CCC/C=C/C=C/C(=O)O[C@H]1/C(=C/C(=O)OC)C[C@H]2C[C@H]([C@@H](C)O)OC(=O)C[C@H](O)C[C@@H]3C[C@H](OC(C)=O)C(C)(C)[C@](O)(C[C@@H]4C/C(=C/C(=O)OC)C[C@H](/C=C/C(C)(C)[C@]1(O)O2)O4)O3 [bryostatin, bryostatin-1]",–,–,–,"EC50 [5, 10]: 0.222 µM; EC50 [5, 11]: 0.523 µM"
C=C1C[C@H]2[C@@](C)(C(=O)C(O)=C3C(C)(C)C(=O)CC[C@@]32C)[C@@H]2C(=O)O[C@@](C)(C(=O)OC)C(=O)[C@@]12C [terretonin A],–,7.31 µM,–,CC50 at 48 h [4]: > 100 µM; inhibition at 50 µM [3]: 82%
COc1cc([C@H]2OC[C@]3(O)[C@@H](c4ccc(O)c(OC)c4)OC[C@H]23)ccc1O [8-hydroxypinoresinol],> 100 µM,24.4 µM,82%,–
CC(C)=CCC/C(C)=C/Cc1c(O)cc2oc3c(O)cccc3c(=O)c2c1O [mangostinone],–,27.9 µM,–,CC50 at 48 h [4]: > 100 µM; inhibition at 50 µM [3]: 92%
COc1ccc2c(c1)c(C1=C(c3c[nH]c4ccccc34)C(=O)NC1=O)cn2CCCN(C)C [Gö6983],–,–,–,effect on SARS-CoV-2 BA.1 infection [5]: dramatic increase in susceptibility of cells to SARS-CoV-2 BA.1
acetyl hyrtiosal,> 100 µM,1.97 µM,97%,–
CC(C)C[C@H](NC(=O)OCc1ccccc1)C(=O)N[C@@H](CC1CCNC1=O)C(O)S(=O)(=O)O (stereo partly drawn) [GC376],–,0.475 µM,–,"EC50 ([6]; Vero E6 cells ref Dampalla et al., 2021): 0.23 µM; EC50 ([6]; Vero E6 cells ref Fu et al., 2020): 0.7 µM"
C[C@@H]1CC[C@@]2(OC1)O[C@H]1C[C@H]3[C@@H]4CC[C@@H]5CC(=O)CC[C@]5(C)[C@H]4CC(=O)[C@]3(C)[C@@]1(O)[C@@H]2C [asparacemosone B],> 100 µM,4.04 µM,83%,–
COc1c2ccoc2c(OCC=C(C)C)c2oc(=O)ccc12 [phellopterin],–,6.35 µM,–,CC50 at 48 h [4]: 93 µM; inhibition at 50 µM [3]: 96%
2-butylchrysin,> 100 µM,18 µM,95%,–
asparacemosone A,> 100 µM,20.7 µM,95%,–
CC(=O)O[C@H]1CC[C@]2(C)[C@H]3CC[C@]4(C)Oc5cc(C)oc(=O)c5C[C@H]4[C@]3(C)CC[C@H]2C1(C)C [chevalone B],> 100 µM,4.47 µM,95%,–
O=c1cc(-c2ccccc2)oc2cc(O)cc(O)c12 [chrysin],–,–,–,"CC50 at 48 h [4]: > 100 µM; EC50 [2, 12]: 18.8 µM; inhibition at 50 µM [3]: 99%"

Compound,CC50 [1],EC50 [2],% Inhibition [3],further results
CC1(O)O[C@@H](n2c3ccccc3c3c4c(c5c6ccccc6[nH]c5c32)CNC4=O)C[C@@H](N)[C@H]1O (stereo partly drawn) [holyrine B],–,–,–,activity against 3CLpro [7]: neither holyrine A nor B presented activity against 3CLpro
"CCC(CC)COC(=O)[C@H](C)N[P@](=O)(OC[C@H]1O[C@@](C#N)(c2ccc3c(N)ncnn23)[C@H](O)[C@@H]1O)Oc1ccccc1 [RDV, remdesivir]",–,–,–,"EC50 ([8]; Severe acute respiratory syndrome coronavirus 2, Huh-7.5.1, read-out: EC50 (mNG)): 0.0036 µM; EC50 ([8]; Severe acute respiratory syndrome coronavirus 2, Huh-7.5.1, read-out: EC50 (nucleocapsid staining)): 0.0076 µM; EC50 [9]: 0.002 µM"
C/C=C(/C)C(=O)O[C@H]1C(C)=C[C@]23C(=O)[C@@H](C=C(CO)[C@@H](O)[C@]12O)[C@H]1[C@@H](C[C@H]3C)C1(C)C [PEP 005],–,–,–,"EC50 [5, 10]: 0.7 µM; EC50 [5, 11]: 1.5 µM"
N[C@H](CNc1nc(-c2ccncc2)nc2sc3c(c12)CCCC3)Cc1ccccc1 [CRT0066854],–,–,–,"EC50 ([5]; read-out: BA.1 (EC50) Nuc, Calu-3, nucleocapsid staining): 0.3 µM; EC50 ([5]; read-out: BA.1 (EC50) dsRNA, Calu-3, dsRNA staining): 0.1 µM"
crotonolide F,> 100 µM,8.21 µM,97%,–
CC(C)=CCC[C@](C)(O)[C@H]1CC[C@]2(C)[C@@H]1CC[C@@H]1[C@@]3(C)CCC(=O)C(C)(C)[C@@H]3CC[C@]12C [dipterocarpol],–,3.05 µM,–,CC50 at 48 h [4]: > 100 µM; inhibition at 50 µM [3]: 99%
CC(C)=CCc1cc(-c2coc3c(CC=C(C)C)c(O)ccc3c2=O)ccc1O [erysubin F],–,–,–,"CC50 at 48 h [4]: > 100 µM; EC50 [2, 12]: 45.6 µM; inhibition at 50 µM [3]: 100%"
Cn1c2ccccc2c2c3c(c4c5ccccc5n(CCC#N)c4c21)CNC3=O [Gö6976],–,–,–,effect on SARS-CoV-2 BA.1 infection [5]: dramatic increase in susceptibility of cells to SARS-CoV-2 BA.1
CC1(C)C=Cc2c(cc3occ(-c4ccc(O)cc4)c(=O)c3c2O)O1 [alpinumisoflavone],–,–,–,CC50 at 48 h [4]: > 100 µM; inhibition at 50 µM [3]: 100%
CC(=O)O[C@@]12C[C@@H](C)[C@@]3(O)[C@@H](C=C(CO)C[C@]4(O)C(=O)C(C)=C[C@@H]34)[C@@H]1C2(C)C [prostratin],–,–,–,"EC50 [5, 10]: 11.6 µM; EC50 [5, 11]: 5 µM"
piperbonin A,> 100 µM,3.61 µM,100%,–
Cc1cc(O)c(C=O)c2c1C(=O)Oc1c(cc3c(c1C)C(=O)CC(C)(C)O3)O2 [mollicellin B],–,6.79 µM,–,CC50 at 48 h [4]: > 100 µM; inhibition at 50 µM [3]: 100%
artahongkongene B,> 100 µM,22 µM,81%,–
CC(=O)O[C@H]1CC[C@]2(C)[C@H]3CC[C@]4(C)Oc5oc(C)cc(=O)c5C[C@H]4[C@]3(C)CC[C@H]2C1(C)C [chevalone C],93 µM,4.14 µM,100%,–
C=C1C[C@@]23CC[C@H]4[C@@](C)(CCC[C@@]4(C)C(=O)O)[C@@H]2CC[C@@H]1C3 [kaur-16-en-18-oic acid],> 100 µM,15.1 µM,100%,–
knecorticosanone G,> 100 µM,3.5 µM,100%,–
